In ChEMBL document CHEMBL1150373, “Selection of phage-displayed peptides that bind to a particular ligand-bound antibody” (Bioorg Med Chem, 2008):
Peptide text beside a SMILES is read from it.

Key:
[1] = Binding affinity to fragment antigen binding portion of mouse-human chimeric 93F3 antibody assessed as relative signal by ELISA in presence of 10 uM 2-acetylcyclohexanone
How it was run: (§1)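 Antibody 93F3 coated on microtiter wells (1 µg/25 µL PBS, 37 °C 1 h), blocked with 3% BSA/PBS at 37 °C 1 h. Phage culture supernatant was added with diketone (final 10 µM, from 20 µM in 1% DMSO/PBS) or PBS alone, then incubated 37 °C 1 h. Wells washed with water; bound phage detected with anti-M13–HRP plus ABTS/H2O2, A405.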

[2] = Binding affinity to fragment antigen binding portion of mouse-human chimeric 93F3 antibody assessed as relative signal by ELISA in presence of 10 uM 5-{[4-(3,5-dioxohexyl)phenyl]amino}-5-oxopentanoic acid; how it was run: as §1
[3] = Binding affinity to fragment antigen binding portion of mouse-human chimeric 93F3 antibody assessed as relative signal by ELISA in presence of 10 uM 6-(4-nitrophenyl)hexane-2,4-dione; how it was run: as §1
[4] = Binding affinity to fragment antigen binding portion of mouse-human chimeric 93F3 antibody assessed as relative signal by ELISA; how it was run: as §1
[5] = Binding affinity to mouse-human chimeric antibody 93F3

| Molecule | Activity [1] | Activity [2] | Activity [3] | Activity [4] | Kd [5] |
| --- | --- | --- | --- | --- | --- |
| CC(C)C[C@@H](NC(=O)[C@H](Cc1ccc(O)cc1)NC(=O)[C@@H](N)Cc1c[nH]c2ccccc12)C(=O)N1CCC[C@H]1C(=O)N[C@@H](CC(=O)O)C(=O)N[C@@H](CC(N)=O)C(=O)N1CCC[C@H]1C(=O)N[C@@H](CO)C(=O)N[C@H](C(=O)N[C@@H](Cc1c[nH]c2ccccc12)C(=O)N[C@@H](Cc1cnc[nH]1)C(=O)N[C@H](C(=O)O)[C@@H](C)O)[C@@H](C)O | 0.7 | 0.1 | 0.1 | 1 |  |
| CC(C)C[C@H](NC(=O)[C@H](C)NC(=O)[C@H](Cc1cnc[nH]1)NC(=O)[C@@H](NC(=O)[C@H](CC(C)C)NC(=O)[C@@H]1CCCN1C(=O)[C@H](CO)NC(=O)[C@@H](N)CS)[C@@H](C)O)C(=O)N[C@@H](CS)C(=O)O (H-CSPLTHALC-OH) | 0.2 | 1 | 0.2 | 0.2 |  |
| C[C@H](O)[C@H](NC(=O)[C@@H]1CCCN1C(=O)[C@H](Cc1ccccc1)NC(=O)[C@H](Cc1c[nH]c2ccccc12)NC(=O)[C@H](Cc1c[nH]c2ccccc12)NC(=O)[C@@H]1CCCN1C(=O)[C@@H](N)CS)C(=O)N[C@@H](CCC(N)=O)C(=O)N[C@@H](CS)C(=O)O | 1 | 0.1 | 0.1 | 0.2 |  |
| CC(C)C[C@H](NC(=O)[C@H](Cc1cnc[nH]1)NC(=O)[C@H](Cc1c[nH]c2ccccc12)NC(=O)[C@@H]1CCCN1C(=O)[C@@H](N)CS)C(=O)N[C@@H](CC(C)C)C(=O)N1CCC[C@H]1C(=O)N[C@@H](Cc1ccccc1)C(=O)N[C@@H](CS)C(=O)O (H-CPWHLLPFC-OH) | 0.8 | 0.1 | 0.2 | 1 |  |
| H-QVPWSYLANGLL-OH | 0.7 | 0.1 | 0.2 | 1 |  |
| CC(=O)CC(=O)CCc1ccccc1 |  |  |  |  | 1000 nM |
| CC(C)C[C@H](NC(=O)[C@H](Cc1c[nH]c2ccccc12)NC(=O)[C@H](Cc1cnc[nH]1)NC(=O)[C@@H](NC(=O)[C@H](Cc1ccccc1)NC(=O)[C@@H]1CCCN1C(=O)[C@@H](NC(=O)[C@@H](N)CS)[C@@H](C)O)[C@@H](C)O)C(=O)N[C@@H](CS)C(=O)O (H-CTPFTHWLC-OH) | 0.1 | 1 | 0.1 | 0.1 |  |
